In ChEMBL document CHEMBL1147176, “Synthesis of S-dialkylarsino-3-mercapto-1,2-propanediols and evaluation of their anticancer activity” (2007):

What was measured:
Format in all cases: functional
OVCAR-3 = experiment: Anticancer activity against human OVCAR-3 cells assessed as growth inhibition
Summary of the method: (§1)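 NCI in vitro disease-oriented human tumor cell screen, about 60 lines. Growth inhibition read as pGI50, the -log of the molar concentration inhibiting 50% net cell growth. A mean graph midpoint is the arithmetic mean over all tested lines. Where the effect was not reached within the concentration interval, the highest tested concentration was used.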

SK-MEL-28 = experiment: Anticancer activity against human SK-MEL-28 cells assessed as growth inhibition; summary of the method: as §1
MCF7 = experiment: Anticancer activity against human MCF7 cells assessed as growth inhibition; summary of the method: as §1
Malme-3M = experiment: Anticancer activity against human MALME3M cells assessed as growth inhibition; summary of the method: as §1
SR = experiment: Anticancer activity against human SR cells assessed as growth inhibition; summary of the method: as §1
HCT-116 = experiment: Anticancer activity against human HCT116 cells assessed as growth inhibition; summary of the method: as §1
BT-549 = experiment: Anticancer activity against human BT549 cells assessed as growth inhibition; summary of the method: as §1
MOLT-4 = experiment: Anticancer activity against human MOLT4 cells assessed as growth inhibition; summary of the method: as §1
MDA-MB-435 = experiment: Anticancer activity against human MDA-MB435 cells assessed as growth inhibition; summary of the method: as §1
[1] = Anticancer activity against human HS 578T cells assessed as growth inhibition; summary of the method: as §1
EKVX = experiment: Anticancer activity against human EKVX cells assessed as growth inhibition; summary of the method: as §1
NCI-H322M = experiment: Anticancer activity against human NCI-H322M cells assessed as growth inhibition; summary of the method: as §1
HT-29 = experiment: Anticancer activity against human HT29 cells assessed as growth inhibition; summary of the method: as §1
NCI-H226 = experiment: Anticancer activity against human NCI-H226 cells assessed as growth inhibition; summary of the method: as §1
HOP-92 = experiment: Anticancer activity against human HOP92 cells assessed as growth inhibition; summary of the method: as §1
OVCAR-8 = experiment: Anticancer activity against human OVCAR8 cells assessed as growth inhibition; summary of the method: as §1
SK-OV-3 = experiment: Anticancer activity against human SK-OV3 cells assessed as growth inhibition; summary of the method: as §1
NCI-H460 = experiment: Anticancer activity against human NCI-H460 cells assessed as growth inhibition; summary of the method: as §1
RXF 393 = experiment: Anticancer activity against human RXF393 cells assessed as growth inhibition; summary of the method: as §1
HOP-62 = experiment: Anticancer activity against human HOP62 cells assessed as growth inhibition; summary of the method: as §1
ACHN = experiment: Anticancer activity against human ACHN cells assessed as growth inhibition; summary of the method: as §1
RPMI-8226 = experiment: Anticancer activity against human RPMI8226 cells assessed as growth inhibition; summary of the method: as §1
CAKI-1 = experiment: Anticancer activity against human CAKI1 cells assessed as growth inhibition; summary of the method: as §1
A498 = experiment: Anticancer activity against human A498 cells assessed as growth inhibition; summary of the method: as §1
OVCAR-4 = experiment: Anticancer activity against human OVCAR4 cells assessed as growth inhibition; summary of the method: as §1
HCC 2998 = experiment: Anticancer activity against human HCC2998 cells assessed as growth inhibition; summary of the method: as §1
[2] = read-out: Log LC50 (the source's name) (converted)

C[As](C)SCC(COC(=O)C(Cl)c1ccccc1)OC(=O)C(Cl)c1ccccc1 (stereo unspecified)
GI50 (OVCAR-3): 0.178 µM
CC50 (OVCAR-3; [2]): 3.24 µM
GI50 (SK-MEL-28): 0.603 µM
GI50 (MCF7): 0.372 µM
CC50 (MCF7; [2]): 67.6 µM
GI50 (Malme-3M): 0.0398 µM
CC50 (Malme-3M; [2]): 3.39 µM
GI50 (SR): 1.41 µM
CC50 (SR; [2]): > 100 µM
GI50 (HCT-116): 0.407 µM
CC50 (HCT-116; [2]): 4.9 µM
GI50 (BT-549): 2.45 µM
CC50 (BT-549; [2]): 64.6 µM
GI50 (MOLT-4): 0.347 µM
CC50 (MOLT-4; [2]): > 100 µM
GI50 (MDA-MB-435): 0.209 µM
CC50 (MDA-MB-435; [2]): 28.8 µM
GI50 [1]: 6.17 µM
CC50 [1, 2]: > 100 µM
GI50 (EKVX): 10.5 µM
CC50 (EKVX; [2]): > 100 µM
GI50 (NCI-H322M): 1.66 µM
CC50 (NCI-H322M; [2]): 32.4 µM
GI50 (HT-29): 0.813 µM
CC50 (HT-29; [2]): > 100 µM
GI50 (NCI-H226): 26.9 µM
CC50 (NCI-H226; [2]): 67.6 µM
GI50 (HOP-92): 0.162 µM
CC50 (HOP-92; [2]): 40.7 µM
GI50 (OVCAR-8): 4.07 µM
CC50 (OVCAR-8; [2]): > 100 µM
GI50 (SK-OV-3): 0.646 µM
CC50 (SK-OV-3; [2]): > 100 µM
GI50 (NCI-H460): 5.75 µM
CC50 (NCI-H460; [2]): 79.4 µM
GI50 (RXF 393): 0.363 µM
CC50 (RXF 393; [2]): 36.3 µM
GI50 (HOP-62): 4.37 µM
CC50 (HOP-62; [2]): 40.7 µM
GI50 (ACHN): 0.759 µM
CC50 (ACHN; [2]): 38.9 µM
GI50 (RPMI-8226): 0.316 µM
CC50 (RPMI-8226; [2]): > 100 µM
GI50 (CAKI-1): 0.347 µM
CC50 (CAKI-1; [2]): 30.2 µM
GI50 (A498): 5.5 µM
CC50 (A498; [2]): 57.5 µM
GI50 (OVCAR-4): 1.26 µM
CC50 (OVCAR-4; [2]): > 100 µM
GI50 (HCC 2998): 1.55 µM
CC50 (HCC 2998; [2]): 8.13 µM
